ChEMBL document CHEMBL2429759, “Anti-tumor activity evaluation of novel chrysin-organogermanium(IV) complex in MCF-7 cells” (Bioorg Med Chem Lett, 2013)

Columns and labels:
MCF-10A [1] = assay: (§1) Growth inhibition of human MCF10A cells at 5 ug/ml by MTT assay; type: cell-based; settings: mcf-10a
MCF-10A [2] = assay: (§2) Growth inhibition of human MCF10A cells at 10 ug/ml by MTT assay; type: cell-based; settings: mcf-10a
MCF-10A [3] = assay: Disruption of cell integrity in human MCF10A cells at 10 ug/ml by immunofluorescence analysis relative to control; type: ADME, cell-based
MCF-10A [4] = assay: Disruption of microfilament organization in human MCF10A cells at 10 ug/ml by immunofluorescence analysis relative to control; type: ADME, cell-based
MCF-10A [5] = assay: Antimigratory activity against human MCF10A cells at 10 ug/ml by wound-healing assay; type: ADME, cell-based
Method in brief: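 Scratch wound-healing: monolayers wounded with a p200 pipette tip, kept with or without complex; images taken at 0 and 24 h; reference lines drawn equidistant.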

MCF-10A [6] = assay: (§3) Growth inhibition of human MCF10A cells at 20 ug/ml by MTT assay; type: cell-based; settings: mcf-10a
MCF-10A [7] = assay: (§4) Growth inhibition of human MCF10A cells at 30 ug/ml by MTT assay; type: cell-based; settings: mcf-10a
HepG2 [8] = assay: Growth inhibition of human HepG2 cells by MTT assay; type: functional, cell-based
[9] = as §1; type: cell-based, MCF-10A; settings: MCF10A cells, read-out: GI
[10] = as §2; type: cell-based, MCF-10A; settings: MCF10A cells, read-out: GI
COLO 205 [11] = assay: Growth inhibition of human COLO205 cells at 30 ug/ml by MTT assay; type: functional; settings: read-out: GI
MCF7 [12] = assay: Growth inhibition of human MCF7 cells at 20 ug/ml by MTT assay; type: functional; settings: read-out: GI
HepG2 [13] = assay: Growth inhibition of human HepG2 cells at 30 ug/ml by MTT assay; type: functional; settings: read-out: GI
MCF7 [14] = assay: Growth inhibition of human MCF7 cells at 5 ug/ml by MTT assay; type: functional; settings: read-out: GI
MCF7 [15] = assay: Growth inhibition of human MCF7 cells at 30 ug/ml by MTT assay; type: functional; settings: read-out: GI
MCF7 [16] = assay: Growth inhibition of human MCF7 cells by MTT assay; type: functional, cell-based
[17] = as §3; type: cell-based, MCF-10A; settings: MCF10A cells, read-out: GI
MCF7 [18] = assay: Growth inhibition of human MCF7 cells at 10 ug/ml by MTT assay; type: functional; settings: read-out: GI
[19] = as §4; type: cell-based, MCF-10A; settings: MCF10A cells, read-out: GI
HepG2 [20] = assay: Growth inhibition of human HepG2 cells at 5 ug/ml by MTT assay; type: functional; settings: read-out: GI
HepG2 [21] = assay: Growth inhibition of human HepG2 cells at 20 ug/ml by MTT assay; type: functional; settings: read-out: GI
COLO 205 [22] = assay: Growth inhibition of human COLO205 cells at 10 ug/ml by MTT assay; type: functional; settings: read-out: GI
HepG2 [23] = assay: Growth inhibition of human HepG2 cells at 10 ug/ml by MTT assay; type: functional; settings: read-out: GI
COLO 205 [24] = assay: Growth inhibition of human COLO205 cells by MTT assay; type: functional, cell-based
COLO 205 [25] = assay: Growth inhibition of human COLO205 cells at 5 ug/ml by MTT assay; type: functional; settings: read-out: GI
COLO 205 [26] = assay: Growth inhibition of human COLO205 cells at 20 ug/ml by MTT assay; type: functional; settings: read-out: GI

In the case of “5-hydroxy-2-phenyl-7-(triphenylgermyloxy)-4H-chromen-4-one ethanol”, the “growth inhibition (GI)” value (MCF-10A [1]) is reported as 4.822%, the “growth inhibition (GI)” value (MCF-10A [2]) is reported as 12.3% and the Activity (MCF-10A [3]) is reported as “Non-toxic”. For the same molecule, the Activity (MCF-10A [4]) was “Non-toxic”, the Activity (MCF-10A [5]) was “Toxic” and the “growth inhibition (GI)” value (MCF-10A [6]) was 23.67%. For the same molecule, the “growth inhibition (GI)” value (MCF-10A [7]) was 27.25%.
With O=c1cc(-c2ccccc2)oc2cc(O)cc(O)c12 [CHRYSIN] the “growth inhibition (GI)” value (HepG2 [8]) was “Dose-dependent effect”, the inhibition at 5 ug/ml [9] was 5.92% and the inhibition at 10 ug/ml [10] was 14.5%. It also gave an inhibition of growth at 30 µg/mL (COLO 205 [11]) of 65.2%, an inhibition of growth at 20 µg/mL (MCF7 [12]) of 86.5% and an inhibition of growth at 30 µg/mL (HepG2 [13]) of 65.1%. The inhibition of growth at 5 µg/mL (MCF7 [14]) was 14.6%, the inhibition of growth at 30 µg/mL (MCF7 [15]) was 97% and the “growth inhibition (GI)” value (MCF7 [16]) was “Dose-dependent effect”. For the same molecule, the inhibition at 20 ug/ml [17] was 21.4%, the inhibition of growth at 10 µg/mL (MCF7 [18]) was 45.2% and the inhibition at 30 ug/ml [19] was 29.6%. It also gave an inhibition of growth at 5 µg/mL (HepG2 [20]) of 14.8%, an inhibition of growth at 20 µg/mL (HepG2 [21]) of 55.3% and an inhibition of growth at 10 µg/mL (COLO 205 [22]) of 24.9%. The inhibition of growth at 10 µg/mL (HepG2 [23]) was 29.2%, the “growth inhibition (GI)” value (COLO 205 [24]) was “Dose-dependent effect” and the inhibition of growth at 5 µg/mL (COLO 205 [25]) was 15.2%. For the same molecule, the inhibition of growth at 20 µg/mL (COLO 205 [26]) was 56.5%.
